Bioassay records (PubChem BioAssay)
TAG inh: inhibitors of triacylglycerol accumulation; H9c2 cells, Nile Red lipid (TAG) fluorescence; cells loaded with 200 µM oleic acid; inhibition, % at 12.5 µM; AID 651582; actives 0.66% (n = 230,000);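 active means pattern-corrected inhibition of lipid staining of at least 50% with the nuclear-stain viability signal not falling by more than 50%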
A1 inh: inhibitors of the anti-apoptotic protein A1, read as caspase activation | actives 0.066% (n = 330,000) | caspase activation, % (test concentration not listed) | MEF A1-2A-BIM cells, Caspase-Glo 3/7 luminescence, 3 h; percent of clofoctol response, vehicle zero;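 active means over half of replicate activation scores above 10%, or exactly half above 10 with the replicate mean above 10; inconclusive means replicate mean below 10 yet half the replicates above 10; inactive means over half of replicates below 10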
CSC inhib: blocks cancer stem cells. cancer stem cell-like cells viability, luminescence. inhibition, % at 7.5 µM. actives 1.1% (n = 300,000); in the data active means inhibition above about 75%; inconclusive means no clear call, values can overlap the other calls; tested in HMLE shEcad cells
T cruzi repl: blocks replication of Trypanosoma cruzi; T. cruzi beta-gal in NIH3T3, luminescence, 90 h; inhibition, % (no concentration beside the values); actives 1.4% (n = 300,000); AID 1885;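 active means mean inhibition across valid replicates above about 55%, limit read from the data; inconclusive means mean below that limit but half or more replicates reach it; inactive means mean below it, under half of replicates reach it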;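 further: signal also drops with host cell toxicity which is not excluded here; higher percent means less beta-gal luminescence so fewer parasites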
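assay system = mouse NIH/3T3 fibroblasts infected with β-gal-expressing T. cruzi Tulahuen C4 | input = 5,000 NIH/3T3 host cells per well | buffer or medium = DMEM plus 2% FBS | timing = 3 h host attachment, then at least 90 h co-culture | measured by = GalScreen luminescence, 60 min | evaluation = luminescence reflecting intracellular parasite burden, expressed as percent inhibition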
Beta apoptosis: beta cell apoptosis inhibition; INS-1E cytokine-induced death, ATP luminescence, 48 h; percent of positive-control rescue, neutral wells zero; actives 0.8% (n = 300,000); AID 435005; protection from apoptosis, % (concentration not given with the values);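 active means Every replicate reaches about 75%, or at least half do and their mean reaches it too, limit read from the data; inconclusive means At least half of replicates reach the limit but their mean does not; inactive means Under half of replicates reach the limit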;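 further: higher means more ATP so stronger rescue from cytokine killing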
Calb FLC: C. albicans growth modulation with fluconazole | AID 1979 | actives 0.57% (n = 300,000) | growth inhibition, % (no concentration beside the values) | C. albicans CaCi-2 + fluconazole, Alamar Blue growth, 48 h;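 active means growth inhibition above about 58% in most replicates, limit read from the data, passing the limit was not always enough; inconclusive means exactly half the replicates above a set limit; inactive means most replicates below a set limit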;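 further: all wells also contain fluconazole at 8 µg/ml as a sub-toxic cotreatment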
Large screens that a line does not name were inactive. The list is not random: actives were taken first. Their share in the collection is about 3.1%.

O=C(Nc1cccc(Cl)c1N1CCCC1)c1ccc([N+](=O)[O-])o1	CSC inhib 100 (no result: T cruzi repl)
O=C(CNCCc1ccccc1)Nc1ccc(C(=O)N2CCCCC2)cc1	none (no result: TAG inh)
C[C@@H](NC(=O)c1ncn(Cc2ccccc2)c1C(=O)N[C@H](C)c1ccccc1)c1ccccc1	none (no result: TAG inh, T cruzi repl, Calb FLC)
CS(=O)(=O)N(CC(=O)O)c1ccc(C23CC4CC(CC(C4)C2)C3)cc1	none (no result: TAG inh)
CCOc1ccccc1C(=O)Nn1c(C2CCC2)nc2ccccc2c1=O	none (no result: TAG inh)
O=C(Nc1ccc(C2=NCCN2)cc1)c1ccc(C(=O)Nc2ccc(C3=NCCN3)cc2)c([N+](=O)[O-])c1	Calb FLC 107.0 (no result: TAG inh)
Cc1ccc(C2C(/C=C3/SC(=S)NC3=O)=C(c3cccs3)Oc3ccccc32)cc1 (stereo not given)	CSC inhib 108.4 (no result: TAG inh)
COC(C(=O)Nc1ccnn1C1CCN(Cc2cnn(C(C)C)c2)CC1)c1ccccc1 (stereo not given)	none
COc1ccc(CN(CCNC(=O)CCCCC(=O)NCCN(Cc2ccc(OC)cc2)C(C)C)C(C)C)cc1	none (no result: Beta apoptosis)
CC(=O)Nc1ccc2nc(NC(=O)c3cccs3)sc2c1	none
COc1ccc(C2C(C(=O)c3ccccc3)=C(C)Nc3nc4ccccc4n32)cc1OC (stereo not given)	T cruzi repl inconclusive (no result: Beta apoptosis)
COc1c(C)cc(C(=O)C2CCCN(Cc3cnc(N4CCOCC4)s3)C2)cc1C (stereo not given)	none
O=C1CC(c2ccccc2)CC2=C1C=Nc1ccccc1N2 (stereo not given)	none
Cc1ccc(Cl)cc1NC(=S)N(Cc1cccnc1)Cc1ccccc1Cl	T cruzi repl 72.1
CCC(=O)NCCn1c(C)cc2ccccc21	none
CCC(=C(c1ccc(OC)cc1)c1ccc(OC)cc1)c1cn(CC(O)CN2CCN(C)CC2)c2ccccc12 (stereo not given)	CSC inhib 107.0 (no result: TAG inh, T cruzi repl, Calb FLC)
Cc1ccc(NC(=O)CNC(=O)c2ccc(Oc3ccccc3)cc2)nc1	Calb FLC 88.8 (no result: Beta apoptosis)
CCNC(=O)Nc1nc2ccccc2s1	Calb FLC inconclusive
CC(C)C(=O)Nc1ccc(C(=O)N/N=C/c2cc(Br)cc(Br)c2O)cc1	CSC inhib 83.5, Beta apoptosis 79.0 (no result: TAG inh)
CCOC(=O)C1(CCCc2ccccc2)CCN(Cc2cn(CC)nc2C)CC1	none
N#Cc1c(NC(=O)c2ccc(Cn3cc(Br)cn3)o2)sc2c1CCCCC2	CSC inhib 106.3
COc1cc(/C=C/c2ccc3c(Br)cc(Br)c(O)c3n2)ccc1O	CSC inhib 115 (no result: TAG inh)
c1coc(CNc2nc(N3CCCCC3)nc3ccccc23)c1	none
Cc1ccc(O)c(-c2cc(C(=O)Nc3ccc(S(=O)(=O)Nc4nc(C)cc(C)n4)cc3)[nH]n2)c1	CSC inhib inconclusive, Calb FLC inconclusive
O=C(NC1CCCC1)C(c1ccccc1)N(Cc1cccnc1)C(=O)Cc1cccs1 (stereo not given)	T cruzi repl 66.6
CC(=O)N(C)c1ccc(OCC(O)Cn2c3ccc(Cl)cc3c3cc(Cl)ccc32)cc1 (stereo not given)	CSC inhib 105
Cc1ccc(NC2=NC(c3ccc(O)cc3)n3c(nc(C)cc3=O)N2)cc1 (stereo not given)	none (no result: TAG inh)
Cc1cc(C)nc(NC(=O)/C=C/c2ccc3c(c2)OCO3)c1	CSC inhib 85 (no result: TAG inh)
Cc1ccc2sc(N3CCN(C(=O)c4ccc([N+](=O)[O-])o4)CC3)nc2c1C	T cruzi repl 59 (no result: Beta apoptosis)
COc1cc(-c2cc(C(=O)Nc3ccc(S(=O)(=O)NCc4ccco4)cc3)c3ccccc3n2)cc(OC)c1OC	T cruzi repl 56 (no result: TAG inh)
Cc1sc(NC(=O)/C=C/c2ccc3c(c2)OCO3)nc1-c1ccccc1	CSC inhib 108 (no result: TAG inh)
O=[N+]([O-])c1c(Nc2ccccc2O)cc(Cl)c2nonc12	T cruzi repl 58.7
COCC(C)n1c(SCc2ccc(OC)c(F)c2)nc2ccccc2c1=O (stereo not given)	T cruzi repl 58.9 (no result: A1 inh, CSC inhib, Beta apoptosis)
O=C(Nc1ccccc1)C12CC3CC(C1)CC(n1cnc([N+](=O)[O-])n1)(C3)C2	T cruzi repl 55
C/C(=N\NC(=O)CSCc1ccccc1Cl)c1cc(O)ccc1O	Calb FLC 95
CN(C)C(=O)c1cn(-c2ccccc2)nc1-c1cccs1	Calb FLC 105.6 (no result: TAG inh)
O[C@@H]1CN(C2CCCCC2)CC[C@H]1N1CCN(CCc2ccccc2)CC1	none (no result: TAG inh, Beta apoptosis)
COc1ccc(OC)c(Cc2nnc(CCC(=O)N3CCCCC3c3nccs3)o2)c1 (stereo not given)	none
CCCCN1/C(=C/c2ccc3ccccc3[n+]2CC)Sc2ccccc21	T cruzi repl 62.7, Calb FLC inconclusive (no result: TAG inh, A1 inh, CSC inhib, Beta apoptosis)
COC(=O)c1ccc(N/C(C)=C/C(=O)c2ccc(C)o2)cc1	none (no result: TAG inh)
CC(C)c1ccc(C2C3=C(CC(C)(C)CC3=O)NC3=C2C(=O)c2ccccc23)cc1 (stereo not given)	T cruzi repl 58 (no result: TAG inh)
CCCc1ccc(-c2cc(NC(=O)CSc3n[nH]c(N)n3)n(-c3ccccc3)n2)cc1	CSC inhib 91.3 (no result: TAG inh)
COc1ccccc1CNc1ccc(CNc2ncn[nH]2)cc1	none
CN(C(=O)c1cccc(NC(=O)Cc2ccc(NC(=O)C3CCCN(C(=O)c4ccccc4)C3)cc2)c1)C1CCCC1 (stereo not given)	none (no result: A1 inh, CSC inhib, T cruzi repl, Beta apoptosis, Calb FLC)
CC1(C(=O)NS(=O)(=O)Cc2ccccc2)CCN1C(=O)C1(c2ccc(Cl)cc2)CC1 (stereo not given)	none (no result: A1 inh, CSC inhib, T cruzi repl, Beta apoptosis, Calb FLC)
N/C(Cc1cccc2ccccc12)=N\OC(=O)c1ccccc1F	none
NS(=O)(=O)c1ccc(Nc2nc(-c3ccc4ccccc4c3)cs2)cc1	none (no result: TAG inh)
CCN1CCN(C(=O)C(C)Sc2nnc3nc(C)cc(C)n23)CC1 (stereo not given)	none (no result: CSC inhib, T cruzi repl, Calb FLC)
CCCCCn1c(NC(=O)c2ccco2)c(S(=O)(=O)c2ccc(C)cc2)c2nc3ccccc3nc21	T cruzi repl 55 (no result: TAG inh)
NC[C@@H]1O[C@H](C23CC4CC(CC(C4)C2)C3)Cc2c1ccc(O)c2O	Calb FLC 101.4
CC(C)NC(=S)NC(c1ccccc1)(c1ccccc1)c1ccccc1	T cruzi repl 54.7, Beta apoptosis 111.6 (no result: TAG inh)
C(=N\Nc1nc2ccccc2[nH]1)/c1cccc2nccnc12	TAG inh 52.2
N/C(=C\C(=O)c1cc(Cl)ccc1O)C(Cl)(Cl)Cl	CSC inhib 85
O=C(CN1C(=O)C2CCCCC2C1=O)Nc1cc(C(F)(F)F)ccc1N1CCCC1 (stereo not given)	none
OCc1ccnc2c(O)cccc12	T cruzi repl 57, Calb FLC 107
CCn1nccc1NC(=O)c1ccc2sc([C@@H]3O[C@H](CO)[C@H](O)[C@H](O)[C@H]3O)nc2c1	none (no result: A1 inh, CSC inhib, T cruzi repl, Beta apoptosis, Calb FLC)
COc1ccc(C(=O)C2CCCN(Cc3c(C)[nH]c4ccccc34)C2)c(OC)c1 (stereo not given)	T cruzi repl 62 (no result: TAG inh)
CCCOc1cc(N(CC)CC)ccc1/C=C(/C#N)c1nc2ccc(C)cc2[nH]1	T cruzi repl 64 (no result: TAG inh)
COc1cc(/C=C(\C#N)c2nc3ccc(C)cc3[nH]2)c([N+](=O)[O-])cc1OC	none
Cc1cccc(NCc2ccc(O)c3ncccc23)c1	Calb FLC inconclusive
Cn1c2ccccc2c(=O)c2c(=O)n(Cc3ccco3)c(-c3ccc(C(C)(C)C)cc3)nc21	none (no result: TAG inh)
C/C(=N/NC(=O)CN1CCN(Cc2ccccc2Cl)CC1)c1cccnc1	none
COc1ccc(-n2ccn3c(CCC(=O)N4CCN(c5cccc(C)c5C)CC4)nnc3c2=O)cc1	none (no result: TAG inh)
N#C/C(=C(/O)c1ccc(Br)s1)c1nc2ccccc2[nH]1	none
CCc1cccc(C)c1NC(=S)NCc1ccc2c(c1)cc(C)n2C	Calb FLC 124.1 (no result: A1 inh, CSC inhib)
O=C(NNC(=O)c1ccc2ccccc2c1O)c1ccccc1Cl	Calb FLC 86
